The values that follow come from ChEMBL document CHEMBL1150215, “Strychnogucines A and B, two new antiplasmodial bisindole alkaloids from Strychnos icaja” (J Nat Prod, 2001).

Data set [1] deals with Plasmodium falciparum. Nature of the data set: Antiplasmodial activity against chloroquine-sensitive Plasmodium falciparum FCA 20 Ghana by [3H]hypoxanthine uptake. Type of data set: functional, organism-based. The essentials: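 Asexual erythrocytic stages kept in continuous in vitro culture (Trager and Jensen method). Eight 4-fold dilutions per sample, final concentrations 20 μg/mL down to 0.0012 μg/mL, each tested in duplicate. Growth read as [³H]hypoxanthine incorporation (Desjardins method, Mirovsky modification). Results given as mean ± standard deviation; differences assessed by Student's t-test, p ≤ 0.05.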

Data set [2] relates to Plasmodium falciparum. As to the kind of experiment: Antiplasmodial activity against chloroquine-resistant Plasmodium falciparum W2 Indochina by [3H]hypoxanthine uptake. Type of data set: functional, organism-based. The essentials: (§1)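 Continuous asexual erythrocytic P. falciparum culture (Trager and Jensen). Samples tested as eight 4-fold dilutions, final 20 µg/mL down to 0.0012 µg/mL, in duplicate. Growth read by [3H]hypoxanthine incorporation (Desjardins method, Mirovsky modification). IC50 given as mean ± standard deviation. Differences were tested by Student's t-test at p ≤ 0.05.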

The subject of data set [3] is Plasmodium falciparum. As to the kind of experiment: Antiplasmodial activity against chloroquine-sensitive Plasmodium falciparum F32-Tanzania by [3H]hypoxanthine uptake. Type of data set: functional, organism-based. A digest of the protocol:
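Asexual erythrocytic stages kept in continuous in vitro culture (Trager and Jensen method). Eight 4-fold dilutions per sample, final concentrations 20 μg/mL down to 0.0012 μg/mL, each tested in duplicate. Growth read as [³H]hypoxanthine incorporation (Desjardins method, Mirovsky modification).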

For data set [4], the system named is Plasmodium falciparum. As to the kind of experiment: Antiplasmodial activity against chloroquine-resistant Plasmodium falciparum PFB Brazil by [3H]hypoxanthine uptake. The data set is classed as functional, organism-based. The essentials:
as §1

The next data set relates to KB. Nature of the data set: Cytotoxicity against human KB cells by WST1 assay. Type of data set: cell-based. A digest of the protocol:
(§2)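 Cells grown as in earlier work and exposed to samples in 96-well microplates. Viability read by colorimetric assay with the tetrazolium salt WST-1. Emetine and usambarensine base run as reference compounds. Results given as IC50 in μM.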
Background: Tetrazolium assays rely on reduction of a dye to a coloured formazan, in cell work by metabolically active cells.

Data set [5] in a line: Cytotoxicity against human WI38 cells by WST1 assay. The data set is classed as cell-based. The conditions noted are these: WI-38. A digest of the protocol:
as §2

The nature of data set [6]: Selectivity index, ratio of IC50 for human KB cells to IC50 for chloroquine-sensitive Plasmodium falciparum FCA 20 Ghana. Type of data set: toxicity, cell-based. The conditions noted are these: KB cells versus Plasmodium falciparum FCA 20 Ghana, read-out: Ratio IC50. A digest of the protocol:
(§3)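 SI is cytotoxicity IC50 divided by antiplasmodial IC50. Cytotoxicity was measured on cultured KB cancer cells or WI38 human fibroblasts in microplates by WST-1 tetrazolium colorimetric assay, with emetine and usambarensine as references.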

Data set [7] is described as follows: Selectivity index, ratio of IC50 for human KB cells to IC50 for chloroquine-resistant Plasmodium falciparum W2 Indochina. The data set is classed as toxicity, cell-based. The conditions noted are these: KB cells versus Plasmodium falciparum W2 Indochina, read-out: Ratio IC50. A digest of the protocol: as §3
Data set [8] can be described thus: Selectivity index, ratio of IC50 for human WI38 cells to IC50 for chloroquine-sensitive Plasmodium falciparum FCA 20 Ghana. The conditions noted are these: WI38 cells versus Plasmodium falciparum FCA 20 Ghana, read-out: Ratio IC50. Type of data set: toxicity, cell-based, WI-38. The essentials:
as §3

The nature of data set [9]: Selectivity index, ratio of IC50 for human WI38 cells to IC50 for chloroquine-resistant Plasmodium falciparum W2 Indochina. The data set is classed as toxicity, cell-based, WI-38. The conditions noted are these: WI38 cells versus Plasmodium falciparum W2 Indochina, read-out: Ratio IC50. A digest of the protocol: as §3

Take `C/C=C1/CN2[C@@H](C3=C[C@@H]4[C@@H]5N(C3=O)c3ccccc3[C@@]53CCN5C/C(=C/CO)[C@@H]4C[C@H]53)C[C@@]34c5ccccc5N5C(=O)CC=C([C@H]1C[C@H]23)[C@H]54`: the IC90 (in general, the concentration needed for an effect of 90%) turned out to be 4.35 µM in the data set with Plasmodium falciparum [1], 1.35 µM in the data set with Plasmodium falciparum [2], 5.35 µM in the data set with Plasmodium falciparum [3] and 1.64 µM in the data set on Plasmodium falciparum [4]. Moreover, the IC50 (as a rule, the concentration that gives 50% inhibition) in the data set on Plasmodium falciparum [3] was determined as 1.26 µM; with Plasmodium falciparum [4], 0.431 µM; in the data set with KB it was 16.2 µM; in [5], 16.8 µM. The selectivity ratio in [6] turned out to be 19.1; in data set [7], 116; in [8], 19.8; in data set [9], 120.
Regarding `CCN(CC)CCCC(C)Nc1ccnc2cc(Cl)ccc12` (stereo unspecified) [CHLOROQUINE], the IC90 is 0.119 µM with Plasmodium falciparum [1], 1.75 µM in the data set with Plasmodium falciparum [2], 0.063 µM in the data set with Plasmodium falciparum [3] and 1.54 µM in the data set with Plasmodium falciparum [4].
Consider `CC[C@H]1CN2CCc3cc(OC)c(OC)cc3[C@@H]2C[C@@H]1C[C@H]1NCCc2cc(OC)c(OC)cc21` [EMETINE], for which the 50% inhibitory concentration (IC50) in the data set with KB stood at 0.056 µM.
In the case of `C/C=C1/CN2[C@@H](C3=C[C@@H]4[C@@H]5N(C3=O)c3ccccc3[C@@]53CCN5C/C(=C/C)[C@@H]4C[C@H]53)C[C@@]34c5ccccc5N5C(=O)CC=C([C@H]1C[C@H]23)[C@H]54` [ISOSUNGUCINE], the figures for the IC90 with Plasmodium falciparum [1] and with Plasmodium falciparum [2] were 7.06 µM and 1.72 µM, respectively. Moreover, the IC50 is 9 µM in the data set with KB and 9.2 µM in data set [5]. The selectivity ratio in data set [6] came out at 6.8; in data set [7], 34; in data set [8], 7; in data set [9], 34.7.
`OC(c1cc(C(F)(F)F)nc2c(C(F)(F)F)cccc12)C1CCCCN1` (stereo unspecified) [MEFLOQUINE] yielded an IC90 in the data set on Plasmodium falciparum [3] of 0.354 µM. For the same compound, in the data set on Plasmodium falciparum [4], the IC50 came to 0.002 µM and the IC90 came out at 0.006 µM.
For the compound `C=C[C@H]1CN2CC[C@H]1C[C@H]2[C@H](O)c1ccnc2ccc(OC)cc12` [QUININE], the IC90 was 1.91 µM in the data set on Plasmodium falciparum [1] and 1.72 µM with Plasmodium falciparum [2].
`C/C=C1/CN2[C@@H]([C@@H]3C(=O)N4c5ccccc5[C@@]56CCN7CC8=CCO[C@@H]3[C@@H]([C@H]45)[C@H]8C[C@H]76)C[C@@]34c5ccccc5N5C(=O)CC=C([C@H]1C[C@H]23)[C@H]54` [STRYCHNOGUCINE A]: the IC50 in the data set with Plasmodium falciparum [1] was 2.31 µM; with Plasmodium falciparum [3], 4.81 µM; in the data set with Plasmodium falciparum [4], 3.2 µM. The IC90 is 6.98 µM with Plasmodium falciparum [1], 9.54 µM in the data set on Plasmodium falciparum [3] and 9.4 µM in the data set on Plasmodium falciparum [4].
Consider `O=C1C[C@@H]2OCC=C3CN4[C@@H](C5=C[C@@H]6[C@@H]7N(C5=O)c5ccccc5[C@@]75CCN7C/C(=C/CO)[C@@H]6C[C@H]75)C[C@]56c7ccccc7N1[C@H]5[C@@H]2[C@H]3C[C@H]46` [STRYCHNOGUCINE B], for which the IC90 in the data set on Plasmodium falciparum [1] was determined as 3.79 µM; in the data set on Plasmodium falciparum [3], 3.23 µM; with Plasmodium falciparum [4], 1.15 µM. Also, the IC50 was 0.51 µM in the data set with Plasmodium falciparum [3], 0.202 µM in the data set with Plasmodium falciparum [4], over 15 µM in the data set with KB and 15.5 µM in data set [5]. In addition, the selectivity ratio in data set [6] was over 24.3; in [7], over 176; in data set [8] it was 25.1; in [9], 182.
Turning to `C/C=C1/CN2CC[C@]34c5ccccc5N5C(=O)C([C@H]6C[C@]78c9ccccc9N9C(=O)C=C[C@@H]([C@H]97)[C@H]7C[C@@H]8N6C/C7=C/C)=C[C@H]([C@H]53)[C@H]1C[C@H]24` [SUNGUCINE], the IC90 is 26.3 µM with Plasmodium falciparum [1] and 33.1 µM with Plasmodium falciparum [2]. Further, the results for the IC50 (with KB; in data set [5]) were 6.2 µM and 6 µM, respectively. For the same compound, the selectivity ratio in [6] was 0.8; in [7], 0.6; in [8] it was 0.8; in data set [9], 0.6.
`C/C=C1/CN2CCc3c([nH]c4ccccc34)[C@@H]2C[C@@H]1Cc1nccc2c1[nH]c1ccccc12` [USAMBARENSINE]: the IC50 was 9.7 µM in the data set on KB and 4.62 µM in [5]. In addition, the selectivity ratio stood at 14.8 in data set [6], 36.6 in data set [7], 3.1 in data set [8] and 7.8 in [9].
